# Measured values reported in PubChem BioAssay.
# Activity calls are given as the source filed them. Rule as the data show it, unless noted: active = inhibition above about 30%; inactive = the rest.
# Assays:
# [1] = Her2 expression decrease, cell viability multiplex – SKBR3 breast tumor cells, AlphaScreen, ATP viability, primary screen (AID 461;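 active = Her2 level under about 52% in both replicate screens, with viability over 70% of control, limit read from the data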;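 as to Her2 level: lower value means less Her2 protein in the cells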;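 as to viability: percent of carrier control wells set as 100% viability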); conditions: SKBR3 Her2 protein level, 18-24 h, measured here: SKBR3 viability, ATP luminescence, at 10 µM
# [2] = molecular target: Receptor tyrosine-protein kinase erbB-2 (Homo sapiens) (UniProt P04626); experiment: as above; conditions: 18-24 h, at 10 µM, stronger effect = lower value
# Chain of Receptor tyrosine-protein kinase erbB-2 (Homo sapiens) (P04626 whole entry, looked up): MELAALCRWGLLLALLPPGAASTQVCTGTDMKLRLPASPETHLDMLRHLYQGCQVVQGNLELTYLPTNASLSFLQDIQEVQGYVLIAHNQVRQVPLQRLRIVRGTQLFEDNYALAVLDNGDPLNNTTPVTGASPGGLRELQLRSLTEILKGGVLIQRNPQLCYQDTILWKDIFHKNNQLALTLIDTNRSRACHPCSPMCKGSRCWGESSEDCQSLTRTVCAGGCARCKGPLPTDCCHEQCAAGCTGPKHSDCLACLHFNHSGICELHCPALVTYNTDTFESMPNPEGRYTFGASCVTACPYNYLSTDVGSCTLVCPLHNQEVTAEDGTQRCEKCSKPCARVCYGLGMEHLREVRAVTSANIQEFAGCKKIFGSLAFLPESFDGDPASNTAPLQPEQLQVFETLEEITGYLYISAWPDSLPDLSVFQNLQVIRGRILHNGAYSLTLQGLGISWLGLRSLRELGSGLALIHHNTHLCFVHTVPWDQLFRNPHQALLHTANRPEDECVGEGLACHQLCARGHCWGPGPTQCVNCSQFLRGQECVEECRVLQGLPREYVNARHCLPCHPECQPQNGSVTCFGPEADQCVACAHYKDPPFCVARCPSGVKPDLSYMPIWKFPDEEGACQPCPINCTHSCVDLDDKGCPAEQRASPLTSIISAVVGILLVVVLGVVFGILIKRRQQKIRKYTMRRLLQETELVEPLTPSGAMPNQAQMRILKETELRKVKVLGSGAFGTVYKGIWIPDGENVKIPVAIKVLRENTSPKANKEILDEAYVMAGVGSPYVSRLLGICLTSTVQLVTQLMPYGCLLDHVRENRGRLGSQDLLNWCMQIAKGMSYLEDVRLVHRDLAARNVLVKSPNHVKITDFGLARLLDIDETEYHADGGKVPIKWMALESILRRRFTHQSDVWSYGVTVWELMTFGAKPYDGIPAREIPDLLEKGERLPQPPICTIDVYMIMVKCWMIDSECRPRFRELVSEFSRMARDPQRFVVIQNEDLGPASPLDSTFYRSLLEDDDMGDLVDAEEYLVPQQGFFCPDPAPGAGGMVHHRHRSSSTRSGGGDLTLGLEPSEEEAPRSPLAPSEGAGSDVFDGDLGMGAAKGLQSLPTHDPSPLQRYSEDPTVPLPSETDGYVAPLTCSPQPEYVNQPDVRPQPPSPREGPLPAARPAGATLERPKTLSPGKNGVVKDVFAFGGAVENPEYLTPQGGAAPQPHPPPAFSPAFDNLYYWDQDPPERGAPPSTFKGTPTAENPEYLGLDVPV
# [3] = reduced viability of SK-BR-3 breast cancer cells – cell-based, 24 h, human, pilot screen (AID 572;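 active = viability at or below 10% of carrier control in both of two separate runs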;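 also: compound exposure lasted between 18 and 24 h rather than exactly 24 h; 100% = carrier-treated control wells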); conditions: SK-BR-3 viability, CellTiter-Glo luminescence, at 10 µM, stronger effect = lower value
# [4] = HUVEC growth inhibition – cell-based, human, primary screen (AID 575;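 active = viability at or below 30% in both replicate assays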;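 also: 100% = median of untreated cell wells with 0.1% DMSO on each plate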); conditions: HUVEC proliferation, CellTiter-Glo luminescence, 72 h; at 10 µM; stronger effect = lower value
# Summary of the method: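 Test system: primary human umbilical vein endothelial cells. Quantity: 1250 cells/well. Compound: single 10 µM dose, 0.1% DMSO, from 5x medium stock. Timing: 72 h treatment at 37 °C. Detection: ATP-based CellTiter-Glo luminescent read. Benchmarks: vehicle and MePR control wells. Format: 384-well plates coated with collagen.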
# [5] = H69AR cell proliferation blockers – human, duplicate replicates, primary screen (AID 580;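 active = viability at or under a set limit in both replicates, limit being median viability minus 3 SD, cut at about 48% in these data, passing the limit was not always enough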;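 also: 100% = mean luminescence of untreated wells and 0% = no signal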); conditions: H69AR lung tumor cells viability, ATP luminescence, 72 h; at 10 µM; stronger effect = lower value
# [6] = MRP1 drug-resistance reversers in H69AR cells – cell-based, doxorubicin co-treatment, pilot screen (AID 601;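 active = viability loss from added drug above about 55%, and viability with drug at most 40%, in both replicates, limit read from the data, passing the limit was not always enough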); conditions: CellTiter-Glo, 72 h, at 10 µM; for differential viability (reversal): stronger effect = higher value
# [7] = yeast transport mutant growth inhibition pilot in 384-well plates, post-Golgi transport modulator project (AID 636; in the data active = inhibition above about 31%); conditions: absorbance 615 nm, about 18 h, stronger effect = higher value
# [8] = growth suppression of yeast trafficking mutant, preliminary HTS, modulators of trafficking downstream of Golgi apparatus project, 1536-format plate, OD 615 nm (AID 637); conditions: yeast transport mutant growth, absorbance 615 nm, 18 h; stronger effect = higher value
# [9] = H69AR cells + 2 uM doxorubicin, measured here: viability with 2 uM doxorubicin, stronger effect = lower value
# [10] = H69AR cells, compound alone cytotoxicity
Compound,viability [1] [%],Her2 level [2],viability [3],viability [4],viability [5],differential viability (reversal) ([6]; H69AR cells + 2 uM doxorubicin),"viability [6, 9] [%]","viability [6, 10] [%]",inhibition [7],inhibition [8]
O=C(COC(=O)c1cc(S(=O)(=O)N2CCOCC2)ccc1O)NCC1CCCO1 (stereo not given),91.5,85.5% (inactive),91.5% (inactive),98.7% (inactive),91% (inactive),-3.47% (inactive),94.5,91,-6.4% (inactive),8.36% (inactive)
CC(=O)c1cccc(NC(=O)NCc2ccccn2)c1,91,87% (inactive),91% (inactive),92% (inactive),97.6% (inactive),6.09% (inactive),91.5,97.6,-4.47% (inactive),-4.17% (inactive)
CCC(C)NC(=O)CSC1=Nc2ccccc2C2=NC(CC(=O)NCc3ccccc3)C(=O)N12 (stereo not given),96.5,88% (inactive),96.5% (inactive),85.7% (inactive),107% (inactive),13.1% (inactive),94.2,107,-3.03% (inactive),-3.02% (inactive)
CN1CCN(c2ncnc3c2cnn3-c2ccc(Cl)cc2)CC1,109,94% (inactive),109% (inactive),53.6% (inactive),89.3% (inactive),1.02% (inactive),88.3,89.3,-0.27% (inactive),2.5% (inactive)
Cn1nnc2c(sc3nc(N4CCOCC4)c4c(c32)CCCC4)c1=O,100,114% (inactive),100% (inactive),90.9% (inactive),81.6% (inactive),-7.71% (inactive),89.3,81.6,-0.53% (inactive),-5.08% (inactive)
Cc1cc2c(c(=O)o1)C(C13C=CC(CC1)C3)C(C#N)=C(N)O2 (stereo not given),124,94.5% (inactive),124% (inactive),90.1% (inactive),99.8% (inactive),13.2% (inactive),86.6,99.8,-6.4% (inactive),-5.97% (inactive)
O=C(C1=C(O)C(=O)N(Cc2ccccc2)C1c1ccncc1)c1ccco1 (stereo not given),97.5,111% (inactive),97.5% (inactive),109% (inactive),104% (inactive),3.21% (inactive),101,104,-0.26% (inactive),-5.33% (inactive)
CC(C)c1nc(N2CCN(C(=O)c3ccco3)CC2)c2c3c(sc2n1)CCCC3,76.5,94% (inactive),76.5% (inactive),66.4% (inactive),79.5% (inactive),1.06% (inactive),78.5,79.5,-0.53% (inactive),20.9% (inactive)
CC(C)N(O)C(=O)NC(C)(C)C,110,99% (inactive),110% (inactive),97.8% (inactive),93.8% (inactive),-5.12% (inactive),98.9,93.8,-2.8% (inactive),5% (inactive)
Cc1nc2sc(C(c3cccc(F)c3)N3CCN(C(=O)c4ccco4)CC3)c(O)n2n1 (stereo not given),94,109% (inactive),94% (inactive),120% (inactive),99.3% (inactive),2.58% (inactive),96.7,99.3,-5% (inactive),-9.83% (inactive)
O=C(C1CCCO1)N1CCN(C(c2ccccc2)c2ccccc2)CC1 (stereo not given),98.5,94% (inactive),98.5% (inactive),89.1% (inactive),96% (inactive),6.47% (inactive),89.5,96,-0.91% (inactive),2.62% (inactive)
O=S(=O)(NCC1CCCO1)c1ccc(S(=O)(=O)N2CCc3ccccc3C2)cc1 (stereo not given),90,93.5% (inactive),90% (inactive),94.9% (inactive),94.8% (inactive),5.08% (inactive),89.8,94.8,0.26% (inactive),2.42% (inactive)
CCCn1c(SCC(=O)NC(C)(C)C)nnc1C(C)C,110,79.5% (inactive),110% (inactive),95.9% (inactive),93% (inactive),3.9% (inactive),89.1,93,-4.32% (inactive),17.6% (inactive)
CC1CCN(c2oc(-c3cccc4ccccc34)nc2C#N)CC1,104,72.5% (inactive),104% (inactive),81.7% (inactive),91.7% (inactive),9.42% (inactive),82.3,91.7,-5.53% (inactive),-7.33% (inactive)
CCOc1ccc2c(O)csc2c1,90.5,116% (inactive),90.5% (inactive),96.2% (inactive),95.9% (inactive),2.28% (inactive),93.7,95.9,0.13% (inactive),2.17% (inactive)
c1cc2c(cc1C1=Nn3c(nnc3C3CCCCC3)SC1)OCO2,133,108% (inactive),133% (inactive),64.8% (inactive),9.93% (active),-67.4% (inactive),77.3,9.93,-1.84% (inactive),3.06% (inactive)
